Laboratory results: PMC12966599 (Journal of Pharmaceutical Analysis, 2025)
Numbering of substitutions follows the chain as printed. “Also recorded” adds a separate entry of the source.

Assays:
[1] = molecular target: T1, SHP2-PTP (Homo sapiens, UniProt Q06124); test: SHP2-PTP inhibition assay; assay type: biochemical; details: for IC50: IC50 (SHP2-PTP), DiFMUP substrate
T1 sequence (Q06124 237-529): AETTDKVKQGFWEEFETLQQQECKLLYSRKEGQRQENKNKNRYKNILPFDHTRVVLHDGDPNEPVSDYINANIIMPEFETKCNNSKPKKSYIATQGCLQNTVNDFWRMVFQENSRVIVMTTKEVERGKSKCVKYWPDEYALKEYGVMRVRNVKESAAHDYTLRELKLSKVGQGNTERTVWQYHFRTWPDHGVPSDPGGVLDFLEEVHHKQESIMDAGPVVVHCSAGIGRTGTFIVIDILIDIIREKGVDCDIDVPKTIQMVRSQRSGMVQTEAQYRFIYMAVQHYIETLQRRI

[2] = molecular target: T2, PTPN12 (PTP-PEST) (Homo sapiens, UniProt Q05209); test: Phosphatase selectivity, PTPN12; assay type: biochemical
T2 sequence (Q05209 1-305): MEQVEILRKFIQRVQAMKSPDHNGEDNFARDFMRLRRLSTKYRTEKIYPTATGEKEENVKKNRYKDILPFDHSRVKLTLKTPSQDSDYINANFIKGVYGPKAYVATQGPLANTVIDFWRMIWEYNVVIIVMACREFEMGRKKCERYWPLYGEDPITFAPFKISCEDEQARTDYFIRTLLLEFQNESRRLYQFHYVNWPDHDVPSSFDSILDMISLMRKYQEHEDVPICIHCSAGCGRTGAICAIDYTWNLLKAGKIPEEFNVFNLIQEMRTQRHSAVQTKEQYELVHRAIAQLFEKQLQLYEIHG

[3] = molecular target: PTPRA (RPTPα) (Homo sapiens, UniProt P18433); test: Phosphatase selectivity, PTPRA; assay type: biochemical
Chain of PTPRA (RPTPα) (P18433 183-802): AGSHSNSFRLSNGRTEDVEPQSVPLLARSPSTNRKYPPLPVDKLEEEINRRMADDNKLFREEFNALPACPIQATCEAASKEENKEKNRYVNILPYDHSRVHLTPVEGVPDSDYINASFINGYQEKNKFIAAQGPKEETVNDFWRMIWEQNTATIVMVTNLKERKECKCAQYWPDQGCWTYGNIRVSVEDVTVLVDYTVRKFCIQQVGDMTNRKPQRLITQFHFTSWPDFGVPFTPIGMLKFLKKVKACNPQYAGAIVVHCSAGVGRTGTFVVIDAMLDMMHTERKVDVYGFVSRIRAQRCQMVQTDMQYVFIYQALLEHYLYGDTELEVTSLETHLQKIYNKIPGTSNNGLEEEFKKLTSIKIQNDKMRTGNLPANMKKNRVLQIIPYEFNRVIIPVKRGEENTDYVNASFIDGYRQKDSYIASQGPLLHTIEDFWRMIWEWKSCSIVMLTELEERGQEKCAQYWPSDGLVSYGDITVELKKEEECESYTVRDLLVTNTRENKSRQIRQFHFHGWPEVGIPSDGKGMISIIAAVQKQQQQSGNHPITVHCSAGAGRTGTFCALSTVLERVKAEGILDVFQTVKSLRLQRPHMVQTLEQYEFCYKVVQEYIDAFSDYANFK

[4] = molecular target: T3, SHP2^E76K (Homo sapiens, UniProt Q06124, E76K); test: Inhibition of oncogenic mutant SHP2^E76K; assay type: biochemical
T3 sequence (Q06124 1-525 E76K): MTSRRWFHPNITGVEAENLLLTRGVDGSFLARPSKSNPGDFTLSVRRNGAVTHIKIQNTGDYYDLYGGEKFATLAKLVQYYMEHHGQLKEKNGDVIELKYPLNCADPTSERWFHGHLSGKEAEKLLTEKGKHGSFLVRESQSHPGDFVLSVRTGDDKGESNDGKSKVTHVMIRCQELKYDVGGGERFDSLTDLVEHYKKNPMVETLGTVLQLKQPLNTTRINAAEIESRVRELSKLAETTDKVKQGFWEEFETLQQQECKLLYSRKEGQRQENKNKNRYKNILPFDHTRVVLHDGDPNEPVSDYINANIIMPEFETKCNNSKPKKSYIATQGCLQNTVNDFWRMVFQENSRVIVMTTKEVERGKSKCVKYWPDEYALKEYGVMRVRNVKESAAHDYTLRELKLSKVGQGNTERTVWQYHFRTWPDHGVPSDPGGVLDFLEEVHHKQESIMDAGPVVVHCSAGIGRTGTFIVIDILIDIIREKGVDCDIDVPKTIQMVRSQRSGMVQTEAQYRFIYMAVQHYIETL

[5] = tested on: SHP2 knockdown H1975 cells; test: Cell proliferation in SHP2 knockdown cells; assay type: cell-based; details: SHP2 siRNA treated H1975 cells versus H1975
[6] = molecular target: PTPN6 (SHP1) (Homo sapiens, UniProt P29350); test: Phosphatase selectivity, PTPN6; assay type: biochemical
Chain of PTPN6 (SHP1) (P29350 1-597 isoform P29350-3): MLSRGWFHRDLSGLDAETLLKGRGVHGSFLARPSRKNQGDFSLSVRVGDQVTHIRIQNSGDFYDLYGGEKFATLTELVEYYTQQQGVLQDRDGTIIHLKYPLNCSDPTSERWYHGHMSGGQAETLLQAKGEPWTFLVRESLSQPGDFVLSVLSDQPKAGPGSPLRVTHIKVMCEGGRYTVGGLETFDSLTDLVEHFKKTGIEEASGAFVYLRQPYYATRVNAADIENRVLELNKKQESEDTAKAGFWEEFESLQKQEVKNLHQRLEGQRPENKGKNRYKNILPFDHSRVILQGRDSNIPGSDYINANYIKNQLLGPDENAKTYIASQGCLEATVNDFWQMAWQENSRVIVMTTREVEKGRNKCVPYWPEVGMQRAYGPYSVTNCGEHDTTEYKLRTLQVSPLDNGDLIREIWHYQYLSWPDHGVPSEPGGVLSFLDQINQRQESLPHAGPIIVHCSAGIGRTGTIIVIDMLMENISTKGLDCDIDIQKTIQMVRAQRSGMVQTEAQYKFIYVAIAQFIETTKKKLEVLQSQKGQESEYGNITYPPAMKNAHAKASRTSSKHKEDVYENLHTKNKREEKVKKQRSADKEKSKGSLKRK

[7] = tested on: NCI-H1975 cells; test: Colony formation assay; assay type: cell-based; details: measured 10 days after compound treatment
In short: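 About 10^3 H1975 cells per well in RPMI-1640 with 10% FBS were allowed to adhere overnight and treated the next day. Medium and compound were renewed every 3–4 days. When untreated wells reached confluence, colonies were fixed with formaldehyde, stained with 0.2% crystal violet and scanned.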

[8] = molecular target: T4, SHP2-FL (Homo sapiens, UniProt Q06124); test: SHP2-FL inhibition assay; assay type: biochemical
T4 sequence (Q06124 1-525): T3 sequence (Q06124 1-525 E76K) with K76E

[9] = molecular target: T5, SHP2-PTP^R465A (Homo sapiens, UniProt Q06124, R465A); test: BLI assay, SHP2-PTP^R465A; assay type: binding
T5 sequence (Q06124 237-529 R465A): T1 sequence (Q06124 237-529) with R229A

[10] = tested on: H1975 xenograft; test: NCI-H1975 xenograft model; assay type: in vivo, BALB/c nude mice
In short: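 Female BALB/c nude mice, five weeks old, received a subcutaneous H1975 suspension (5 × 10^6/mL) in the right flank. At a mean tumor volume of 50–100 mm3 they were randomised into three groups. Compound in 0.5% CMC-Na was given intragastrically at 20 mg/kg/day; controls received vehicle. Body weight and tumor volume were recorded every two days. Tumor sections were stained for Ki-67, and tumor lysates were immunoblotted for p-ERK. Data are mean ± SD with two-sided t-test.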

[11] = molecular target: T6, LMWPTP (ACP1) (Homo sapiens, UniProt P24666); test: Phosphatase selectivity, LMWPTP; assay type: biochemical
T6 sequence (P24666 1-158): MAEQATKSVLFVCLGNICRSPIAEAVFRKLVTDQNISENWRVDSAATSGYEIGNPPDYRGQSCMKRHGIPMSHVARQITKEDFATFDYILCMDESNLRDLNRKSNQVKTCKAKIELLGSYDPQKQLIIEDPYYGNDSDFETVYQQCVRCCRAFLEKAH

[12] = molecular target: T7, SHP2-PTP^Q510A (Homo sapiens, UniProt Q06124, Q510A); test: BLI assay, SHP2-PTP^Q510A; assay type: binding
T7 sequence (Q06124 237-529 Q510A): T1 sequence (Q06124 237-529) with Q274A

[13] = molecular target: T8, SHP2^D61V (Homo sapiens, UniProt Q06124, D61V); test: Inhibition of oncogenic mutant SHP2^D61V; assay type: biochemical
T8 sequence (Q06124 1-525 D61V): T3 sequence (Q06124 1-525 E76K) with D61V, K76E

[14] = tested on: NCI-H1975 cells; test: Cell proliferation assay; assay type: cell-based; details: CCK-8, day 3
In short: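 About 1.5 × 10^3 H1975 cells per well, in RPMI-1640 with 10% FBS, were treated with compound at 0–50 μM. On day 3 CCK-8 reagent was added and optical density read. Untreated wells served for background correction.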

[15] = tested on: p-ERK in H1975 cells; test: ERK phosphorylation in cells; assay type: cell-based; details: 10 μM
In short: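 H1975 cells, grown in RPMI-1640 with 10% FBS, were exposed to 10 μM compound and lysed in RIPA buffer with phosphatase and protease inhibitors. Proteins were separated and transferred. Blots were probed overnight at 4 °C with antibodies to p-ERK1/2, total ERK and β-actin diluted in 5% BSA, then developed by enhanced chemiluminescence.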

[16] = molecular target: T9, PTPN1 (PTP1B) (Homo sapiens, UniProt P18031); test: Phosphatase selectivity, PTPN1; assay type: biochemical
T9 sequence (P18031 1-321): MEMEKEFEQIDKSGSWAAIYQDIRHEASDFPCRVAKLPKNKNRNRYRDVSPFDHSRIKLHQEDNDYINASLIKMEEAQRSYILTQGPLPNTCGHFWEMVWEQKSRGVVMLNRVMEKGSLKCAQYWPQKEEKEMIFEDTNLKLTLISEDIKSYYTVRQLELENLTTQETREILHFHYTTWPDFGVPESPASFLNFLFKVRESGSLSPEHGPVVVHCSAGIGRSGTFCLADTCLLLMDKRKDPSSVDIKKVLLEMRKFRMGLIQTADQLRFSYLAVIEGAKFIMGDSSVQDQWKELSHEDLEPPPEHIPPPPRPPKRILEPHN

[17] = molecular target: T10, SHP2^T253M (Homo sapiens, UniProt Q06124, T253M); test: Inhibition of tunnel-site mutant SHP2^T253M; assay type: biochemical
T10 sequence (Q06124 1-525 T253M): T3 sequence (Q06124 1-525 E76K) with K76E, T253M

[18] = tested on: SHP2; details: read-out: IC50 against SHP2; previous study; ref 22 (Liu et al.); cited from earlier work
[19] = 20 mg/kg/day oral, versus vehicle

SMILES: Cc1coc2c1C(=O)C(=O)c1c-2ccc2c(C)cccc12 [Tanshinone I]
- IC50 [1]: 3300 ± 1200 nM

SMILES: Cc1cccc2c3c(ccc12)C1=C(C(=O)C3=O)[C@@H](C)CO1 [DHT, dihydrotanshinone I]
- IC50 [2]: 32.1 ± 3.8 µM
- IC50 [3]: 50.4 ± 5.3 µM
- IC50 [4]: 1610 ± 260 nM
- sensitivity of SHP2-depleted H1975 cells (anti-proliferation) [5]: significantly lower sensitivity
- IC50 [6]: 2500 ± 300 nM
- colony formation of NCI-H1975 cells [7]: significant suppression
- SHP2-FL inhibitory activity (in words) [8]: comparable inhibitory activity
- direct interaction with SHP2-PTP^R465A (BLI) [9]: significantly abolished the direct interaction
- body weight change ([10]; 20 mg/kg/day oral, full treatment course): No body weight loss
- Ki-67 staining in tumor tissue [10, 19]: reduced Ki-67 staining positive areas
- MAPK phosphorylation in tumor tissue [10, 19]: marked decrease
- tumor growth in NCI-H1975 xenograft ([10]; oral gavage 20 mg/kg daily, 20-day treatment, versus vehicle, 20 mg/kg): significant tumor growth suppression; also recorded: modest anti-tumor effect
- fold higher inhibitory potency against SHP2 than cryptotanshinone ([1]; DiFMUP screening, versus cryptotanshinone): 4.7 fold
- IC50 [1]: 1060 ± 210 nM
- fold lower SHP2-PTP IC50 than tanshinone IIA ([1]; versus tanshinone IIA): 13 fold
- IC50 [11]: > 100 µM
- direct interaction with SHP2-PTP^Q510A (BLI) [12]: significantly abolished the direct interaction
- IC50 [13]: 1340 ± 360 nM
- proliferation of NCI-H1975 cells [14]: significant suppression
- ERK phosphorylation (Western blot) [15]: significant decrease
- IC50 [16]: 9.3 ± 0.94 µM

SMILES: C[C@@H]1OCC2(CCN(c3cnc(Sc4ccnc(N)c4Cl)c(N)n3)CC2)[C@@H]1N [TNO155]
- effect of SHP2^T253M mutation on efficacy (in words) [17]: eliminated the efficacy

SMILES: C[C@H]1COC2=C1C(=O)C(=O)c1c2ccc2c1CCCC2(C)C [Cryptotanshinone]
- IC50 [18]: 22.5 µM
